From ChEMBL document CHEMBL1268838, “The synthesis and biologic evaluation of anti-platelet and cytotoxic β-nitrostyrenes” (Bioorg Med Chem, 2010)

Columns and labels:
[1] = Antiaggregatory activity in human platelets assessed as inhibition of collagen-induced platelet aggregation preincubated for 3 mins before collagen challenge by turbidimetry analysis; assay type: functional, cell-based
Method in brief: (§1)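 Washed platelets from ACD-anticoagulated blood of drug-free healthy volunteers, resuspended at 3 × 10⁸/ml in Tyrode's solution with Ca²⁺ 2 mM, glucose 11.1 mM and BSA 3.5 mg/ml. Platelets were stirred at 1200 rpm and 37 °C for 3 min with DMSO (0.5%, vehicle) or compound, then the inducer was added. Aggregation was read by light-transmission aggregometry. IC50 is the mean of two independent experiments (TPA lines n = 3).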

[2] = Antiaggregatory activity in human platelets assessed as inhibition of thrombin-induced platelet aggregation preincubated for 3 mins before thrombin challenge by turbidimetry analysis; assay type: functional, cell-based; method in brief: as §1
MDA-MB-231 [3] = test: Cytotoxicity against human MDA-MB-231 cells after 72 hrs by MTT assay; assay type: functional, cell-based; conditions: MDA-MB-231, 72 h
Method in brief: (§2)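 MDA-MB-231 breast cancer or HBL-100 non-malignant breast epithelial cells: freshly trypsinized cells seeded at 8000 per well, with compound added from DMSO-diluted stock. After 72 h, attached cells were given MTT (0.5 mg/mL, 1 h) and solubilized in DMSO.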

MDA-MB-231 [4] = test: Cytotoxicity against human MDA-MB-231 cells at 20 uM after 72 hrs by MTT assay; assay type: functional; conditions: MDA-MB-231, 72 h
HBL-100 [5] = test: Cytotoxicity against human HBL100 cells after 72 hrs by MTT assay; assay type: functional, cell-based; conditions: HBL-100, 72 h; method in brief: as §2
HBL-100 [6] = test: Cytotoxicity against human HBL100 cells at 20 uM after 72 hrs by MTT assay; assay type: functional; conditions: HBL-100, 72 h

SMILES | IC50 [1] | IC50 [2] | IC50 (MDA-MB-231 [3]) | inhibition at 20 µM (MDA-MB-231 [4]) | IC50 (HBL-100 [5]) | inhibition at 20 µM (HBL-100 [6])
CCOc1cc(/C=C/[N+](=O)[O-])ccc1O | 16.2 µM | 78.1 µM | > 20 µM | 34.4% | > 20 µM | 35.2%
O=[N+]([O-])/C(O)=C/c1ccccc1 | 7.8 µM | 35.5 µM | 13.9 µM | 21.2% | > 20 µM | 34.9%
O=[N+]([O-])C(=Cc1ccccc1)[N+](=O)[O-] | 3 µM | 5.7 µM | 9.9 µM |  | > 20 µM | 34.2%
COc1cc(/C=C/[N+](=O)[O-])ccc1OC(=O)c1cc(Cl)cc(Cl)c1 | 1.4 µM | 1.9 µM | > 20 µM | 20% | > 20 µM | 15.6%
COc1cc(/C=C/[N+](=O)[O-])ccc1OC(=O)c1cc(F)c(F)c(F)c1 | 0.9 µM | 1.4 µM | 12.4 µM |  | > 20 µM | 16.6%
COc1cc(/C=C/[N+](=O)[O-])ccc1OC(=O)c1cc(OC)c(OC)c(OC)c1 | 1.1 µM | 1.1 µM | 13.9 µM |  | > 20 µM | 47.4%
CCOc1cc(/C=C/[N+](=O)[O-])ccc1OC(=O)c1ccccc1 | 1 µM | 1.2 µM | 15.3 µM |  | 11.6 µM | 
COc1ccc(/C=C/[N+](=O)[O-])cc1OC(=O)c1ccccc1 | 0.8 µM | 1.9 µM | 7.7 µM |  | < 10 µM | 79.8%
CCOc1cc(/C=C(\C)[N+](=O)[O-])ccc1OC(=O)c1ccccc1 | 1.1 µM | 0.8 µM | 12.1 µM |  | 14.6 µM | 
COc1ccc(/C=C(\C)[N+](=O)[O-])cc1OC(=O)c1ccccc1 | 1 µM | 2.9 µM | 6.6 µM |  | 7.3 µM | 
COc1cc(/C=C/[N+](=O)[O-])ccc1OC(=O)c1ccccc1F | 1.6 µM | 4.7 µM | > 20 µM | 26.5% | > 20 µM | 4.9%
COc1cc(/C=C/[N+](=O)[O-])ccc1OC(=O)c1ccccc1Cl | 0.6 µM | 1 µM | > 20 µM | 7% | > 20 µM | 8.2%
COc1cc(/C=C/[N+](=O)[O-])ccc1OC(=O)c1ccccc1C(F)(F)F | 1.3 µM | 2.5 µM | > 20 µM | 20.4% | > 20 µM | 2.4%
COc1cc(/C=C/[N+](=O)[O-])ccc1OC(=O)c1ccccc1C | 1.2 µM | 1.5 µM | > 20 µM | 36.3% | > 20 µM | 1.8%
COc1cc(/C=C/[N+](=O)[O-])ccc1OC(=O)c1ccccc1OC | 0.8 µM | 2.1 µM | 19.4 µM |  | > 10 µM | 8.8%
COc1cc(/C=C/[N+](=O)[O-])ccc1OC(=O)c1cccc(F)c1 | 1.4 µM | 2.6 µM | > 20 µM | 44.9% | > 20 µM | 38.2%
COc1cc(/C=C/[N+](=O)[O-])ccc1OC(=O)c1cccc(Cl)c1 | 0.5 µM | 1.2 µM | 18.9 µM |  | > 20 µM | 23.2%
COc1cc(/C=C/[N+](=O)[O-])ccc1OC(=O)c1cccc(Br)c1 | 0.9 µM | 1.3 µM | > 20 µM | 19.1% | > 20 µM | 18.2%
COc1cc(/C=C/[N+](=O)[O-])ccc1OC(=O)c1cccc(C)c1 | 0.9 µM | 1.7 µM | 13.4 µM |  | 4.1 µM | 

SMILES | IC50 [1] | IC50 [2] | IC50 (MDA-MB-231 [3]) | inhibition at 20 µM (MDA-MB-231 [4]) | IC50 (HBL-100 [5]) | inhibition at 20 µM (HBL-100 [6])
COc1cccc(C(=O)Oc2ccc(/C=C/[N+](=O)[O-])cc2OC)c1 | 0.7 µM | 2.9 µM | > 20 µM | 28.9% | 12.1 µM | 
COc1cc(/C=C/[N+](=O)[O-])ccc1OC(=O)c1ccc(F)cc1 | 0.8 µM | 0.9 µM | 9.8 µM |  | > 20 µM | 25.1%
COc1cc(/C=C/[N+](=O)[O-])ccc1OC(=O)c1ccc(Cl)cc1 | 0.7 µM | 1.5 µM | > 20 µM | 33.2% | > 20 µM | 7.3%
COc1cc(/C=C/[N+](=O)[O-])ccc1OC(=O)c1ccc(Br)cc1 | 0.6 µM | 1.2 µM | > 20 µM | 9.1% | > 20 µM | 6.3%
COc1cc(/C=C/[N+](=O)[O-])ccc1OC(=O)c1ccc(C(F)(F)F)cc1 | 8.3 µM | 6.2 µM | > 20 µM | -4.9% | > 20 µM | -7.3%
COc1ccc(C(=O)Oc2ccc(/C=C/[N+](=O)[O-])cc2OC)cc1 | 0.8 µM | 3.5 µM | 18.1 µM |  | > 20 µM | 22.7%
COc1cc(/C=C/[N+](=O)[O-])ccc1OC(=O)c1ccc(F)c(F)c1 | 1.1 µM | 2.9 µM | > 20 µM | 22.1% | > 20 µM | 0.5%
COc1cc(/C=C/[N+](=O)[O-])ccc1OC(=O)c1cc(F)cc(F)c1 | 1.4 µM | 3.4 µM | > 20 µM | 24.7% | > 20 µM | 19%
COc1cc(/C=C/[N+](=O)[O-])ccc1OC(=O)c1ccc(Cl)cc1Cl | 0.7 µM | 0.7 µM | > 20 µM | -0.1% | > 20 µM | 9.9%
Cc1ccc(/C=C/[N+](=O)[O-])cc1 | 5.9 µM | 8.9 µM | > 20 µM |  | 15 µM | 
O=[N+]([O-])/C=C/c1ccc(Cl)cc1 | 3.5 µM | 7.5 µM | > 20 µM | 36.6% | 15.7 µM | 
COc1ccc(/C=C/[N+](=O)[O-])cc1 | 3.5 µM | 12.1 µM | 16.3 µM |  | 13 µM | 
O=[N+]([O-])/C=C/c1ccc(O)cc1 | 18.4 µM | 45.1 µM | > 20 µM | 38.3% | 16.3 µM | 
COc1cc(/C=C/[N+](=O)[O-])ccc1O | 16.4 µM | 66.5 µM |  |  |  | 
COc1cc(/C=C/[N+](=O)[O-])ccc1OC(=O)c1ccccc1 | 1.1 µM | 2.7 µM | 13.1 µM |  | > 20 µM | 0%
COc1ccc(/C=C/[N+](=O)[O-])cc1O | 7.2 µM | 28.5 µM | 18.9 µM |  | 12.8 µM | 
COc1ccc(/C=C/[N+](=O)[O-])cc1OC | 7.6 µM | 12.8 µM |  |  |  | 
O=[N+]([O-])/C=C/c1ccc2c(c1)OCO2 | 7.2 µM | 14 µM | 14 µM |  | > 20 µM | 39.2%
O=[N+]([O-])/C=C/c1ccccc1 [(2-NITROVINYL)BENZENE] | 4.9 µM | 17.8 µM |  |  |  | 
